This note sets out measurements from ChEMBL document CHEMBL3745639, “Structure-activity relationships for lipoprotein lipase agonists that lower plasma triglycerides in vivo” (Eur J Med Chem, 2015).

Broadly, the Papp B→A is the apparent permeability from the basolateral to the apical side of a cell layer. The pEC50 is the EC50 on a negative log10 scale, so that one unit is a factor of ten. What is called Papp A→B is how fast a substance crosses the layer from the apical side.

Series [1] can be described thus: Stability of the compound in human plasma after 4 hrs at 37 degC by mass spectrometric analysis. It is filed as ADME, cell-free. The conditions noted are these: read-out: Stability. In outline:
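Plasma test solution (pooled human plasma, typically 10 μM compound) held at 37 °C for 4 h, matching the dialysis time. A reference sample was frozen immediately. Proteins precipitated with methanol containing warfarin, then LC-MS/MS. Stability expressed on a relative basis.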

The nature of series [2]: Apparent permeability across basolateral to apical side in human Caco2 cells at 10 uM after 15 to 60 mins. The format is ADME, cell-based. The conditions noted are these: Caco-2. (In general: Passage across Caco-2 layers is used to estimate intestinal permeability.)
A short description of series [3]: Intrinsic clearance in human hepatocytes assessed per 10^6 cells at 1 uM after 10 to 60 mins by LC-MS/MS analysis in presence of NADPH. It is filed as ADME, cell-based, Hepatocyte. The conditions noted are these: read-out: CLH. In a few lines:
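Freshly isolated human hepatocytes (0.5 x 10⁶ cells/ml) in Williams medium E with compound at 1 μM. Reaction started by adding cells. Sampled at 0, 10, 30 and 60 min in duplicate, quenched with acetonitrile containing warfarin, then LC-MS/MS.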

Series [4] has as its target T1, Peroxisome proliferator-activated receptor gamma (Homo sapiens, UniProt P37231).
T1 sequence (P37231 whole entry): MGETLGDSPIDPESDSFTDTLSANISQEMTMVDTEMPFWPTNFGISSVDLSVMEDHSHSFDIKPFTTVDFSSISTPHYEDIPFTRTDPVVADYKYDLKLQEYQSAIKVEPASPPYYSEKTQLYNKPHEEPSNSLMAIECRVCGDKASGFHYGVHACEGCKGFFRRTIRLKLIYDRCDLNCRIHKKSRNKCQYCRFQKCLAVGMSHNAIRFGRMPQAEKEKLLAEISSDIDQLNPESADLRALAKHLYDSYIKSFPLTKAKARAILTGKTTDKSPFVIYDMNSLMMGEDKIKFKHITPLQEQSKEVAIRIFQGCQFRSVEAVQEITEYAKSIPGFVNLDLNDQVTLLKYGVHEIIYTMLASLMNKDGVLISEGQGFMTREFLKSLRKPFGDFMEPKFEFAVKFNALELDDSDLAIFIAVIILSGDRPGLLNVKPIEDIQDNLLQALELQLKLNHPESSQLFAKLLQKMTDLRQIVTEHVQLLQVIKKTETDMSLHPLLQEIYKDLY
The experiment in a line: Agonist activity at PPARgamma (unknown origin). In outline:
(§1)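 Single agonist-mode profiling at ten concentrations against FXR, PPARα, PPARγ and RXRα, run as an outside screening service.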

The nature of series [5]: Kinetic aqueous solubility of the compound in PBS at pH 7.4 after 2 hrs by LC-MS/MS analysis. It is filed as physicochemical. The conditions noted are these: read-out: Kinetic_solubility. In outline:
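Kinetic solubility from a 10 mM DMSO stock diluted 1:100 (1% DMSO, maximum detectable 0.1 mM) into PBS pH 7.4 or HCl-adjusted PBS at about pH 1.2. Incubated at 37 °C for 2 h in sealed glass vials, centrifuged at 10000 x g, 37 °C, 20 min, then LC-MS/MS.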

A short description of series [6]: Apparent permeability across apical to basolateral side in human Caco2 cells at 10 uM after 15 to 60 mins. The format is ADME, cell-based. The conditions noted are these: Caco-2. In a few lines:
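Caco-2 monolayers washed with pre-warmed HBSS, then donor solution applied. Transport run with apical pH 6.5 and basolateral pH 7.4. Monolayer integrity checked by TEER and by mannitol permeability. Papp derived from transport rates.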

Series [7] deals with T2, Retinoic acid receptor RXR-alpha (Homo sapiens, UniProt P19793).
T2 sequence (P19793 whole entry): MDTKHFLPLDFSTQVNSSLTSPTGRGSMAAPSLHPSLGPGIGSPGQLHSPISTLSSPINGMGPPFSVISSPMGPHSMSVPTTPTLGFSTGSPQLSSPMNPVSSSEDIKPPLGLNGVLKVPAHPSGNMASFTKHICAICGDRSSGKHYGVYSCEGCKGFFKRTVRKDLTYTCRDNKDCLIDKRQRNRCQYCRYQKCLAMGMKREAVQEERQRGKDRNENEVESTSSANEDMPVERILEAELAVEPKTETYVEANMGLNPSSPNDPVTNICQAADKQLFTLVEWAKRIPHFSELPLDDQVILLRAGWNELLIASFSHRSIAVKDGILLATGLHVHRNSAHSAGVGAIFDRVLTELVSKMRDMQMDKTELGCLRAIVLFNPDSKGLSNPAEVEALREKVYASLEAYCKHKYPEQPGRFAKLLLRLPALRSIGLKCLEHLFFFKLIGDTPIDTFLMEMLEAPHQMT
The experiment in a line: Agonist activity at RXRalpha (unknown origin). In outline: as §1

The subject of another series is Mus musculus. The experiment in a line: Hypolipidemic activity in C57B16/J mouse assessed as reduction in plasma triglyceride level at 10 mg/kg, ip qd administered for 4 days followed by olive oil injection through oral gavage one hour post last dose measured at 180 mins. The format is functional, organism-based. In a few lines:
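Female C57B16/J mice, 8-9 weeks, about 18 g, n = 8/group. Given 10 mg/kg i.p. once daily for 4 days, 0.5 ml in PBS pH 7.4 with 3% DMSO and 0.2% Triton X-100. Fasted 8 h before the last dose, then 0.2 ml oral olive oil gavage 1 h after it. Tail-vein EDTA plasma taken at baseline and every 60 min to 180 min. TG measured enzymatically, reported as mean ± SD.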

The target in series [8] is T3, Lipoprotein lipase (Bos taurus) (UniProt P11151).
T3 sequence (whole entry): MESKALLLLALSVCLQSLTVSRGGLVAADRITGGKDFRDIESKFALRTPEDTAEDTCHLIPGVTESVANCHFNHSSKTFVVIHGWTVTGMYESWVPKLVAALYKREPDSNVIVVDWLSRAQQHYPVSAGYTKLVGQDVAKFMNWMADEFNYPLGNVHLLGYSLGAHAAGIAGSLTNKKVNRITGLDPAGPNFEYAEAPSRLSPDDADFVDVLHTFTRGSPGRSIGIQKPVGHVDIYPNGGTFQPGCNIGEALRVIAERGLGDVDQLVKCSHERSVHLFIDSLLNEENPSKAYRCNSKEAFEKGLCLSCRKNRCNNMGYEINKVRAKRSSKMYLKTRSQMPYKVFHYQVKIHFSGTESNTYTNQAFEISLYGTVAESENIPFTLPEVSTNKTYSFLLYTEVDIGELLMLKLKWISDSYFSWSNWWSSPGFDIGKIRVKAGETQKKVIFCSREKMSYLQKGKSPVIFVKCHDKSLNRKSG
The experiment in a line: Induction of bovine LPL stabilization using intralipid as substrate at 6.25 uM preincubated for 10 mins with human recombinant ANGPTL4 followed by substrate addition measured after 45 mins relative to control. In outline: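 Compound in DMSO in buffer (50 mM potassium phosphate pH 7.4, 0.15 M NaCl, 0.01% Triton X-100), with human ANGPTL4 N-terminal fragment (aa 26-184, 75 nM final) and bovine LPL (15 nM final). Preincubated 10 min at 25 °C with shaking. Stopped after 45 min with 2.5% Triton X-100, and NEFA measured enzymatically. Activity normalised between DMSO+LPL+ANGPTL4 (0%) and DMSO+LPL (100%).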

Molecules are shown by their SMILES. pEC50: −log10 of the molar value. Active and inactive are the calls of the source. No cut-off for these calls is given here. Bounds are passed on as bounds.

On to `Cc1ccc(NC(=O)c2cc(-n3cc4ccc(C(=O)O)cc4n3)ccc2N2CCCCC2)cc1`, for which the remaining at 4 h in series [1] stood at 96%. In addition, the Papp B→A at 10 µM in series [2] stood at 31 ×10⁻⁶ cm/s. Further, in series [3], the hepatocyte CLint at 1 µM stood at 12 µL/min/1e6 cells. Further, the pEC50 in series [4] and in series [7] was less than 4.00 each time. Also, the solubility kinetic at 2 h in [5] was less than 2 µM. Further, in [6], the Papp A→B at 10 µM turned out to be 23 ×10⁻⁶ cm/s. For the same molecule, in the series with Mus musculus, the outcome was Active. The Activity in series [8] came to 16%.
